Results from different studies.
Protocols differ between the studies behind these lines.
Target: Megakaryocyte-associated tyrosine-protein kinase (MATK, Homo sapiens, UniProt P42679)
One construct used (P42679 1-507): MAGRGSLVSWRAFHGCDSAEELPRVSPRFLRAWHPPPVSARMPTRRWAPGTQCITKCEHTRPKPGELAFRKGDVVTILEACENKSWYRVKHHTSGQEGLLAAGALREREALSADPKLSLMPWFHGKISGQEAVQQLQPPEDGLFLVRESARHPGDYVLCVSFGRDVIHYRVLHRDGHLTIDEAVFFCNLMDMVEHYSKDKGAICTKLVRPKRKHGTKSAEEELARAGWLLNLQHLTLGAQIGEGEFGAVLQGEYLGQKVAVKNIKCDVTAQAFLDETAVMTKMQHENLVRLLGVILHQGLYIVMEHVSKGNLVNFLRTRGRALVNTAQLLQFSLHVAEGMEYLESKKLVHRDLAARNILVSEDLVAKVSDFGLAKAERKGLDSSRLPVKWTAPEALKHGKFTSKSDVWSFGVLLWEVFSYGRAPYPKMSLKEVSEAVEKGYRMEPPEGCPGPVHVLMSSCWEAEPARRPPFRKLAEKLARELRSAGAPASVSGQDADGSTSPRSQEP

| SMILES | observed | action | method | concentration | endpoint | result |
| --- | --- | --- | --- | --- | --- | --- |
| O=C1NC(=O)c2cc(Nc3ccc(F)cc3)c(Nc3ccc(F)cc3)cc21 | cell-free assay |  |  | 0.5 µM | remaining signal | 93.5% |
| CN(C)C(=O)Cn1cc(-c2nc([C@@](C)(c3ccc(-c4cnc(N)nc4)cc3)C3CC3)no2)cn1 | cell-free assay |  | competition with immobilised ligand | 1 µM | remaining binding | 77% |
| O=C1Nc2ccc(Cl)cc2C1=Cc1cc(Cl)c(O)c(Cl)c1 | cell-free assay |  |  | 0.5 µM | remaining signal | 82.2% |
| CC(C)(C)c1nc2c(s1)c1nc(N)ncc1c1ccc(NS(=O)(=O)c3c(F)cccc3F)c(F)c12 | enzyme activity | inhibitor | radiometric | 1 µM | remaining activity | 101% |
| COc1cc2ncnc(Nc3ccc(Oc4ccccc4)c(C)c3C)c2cc1OC | enzyme activity | inhibitor |  | 1 µM | inhibition | -2% |
| O=C(O)[C@@H]1[C@@H](Cn2nnc3ccccc3c2=O)CC[C@H]1C(=O)c1ccc(OCCC2CCOCC2)cc1 | cell-free assay |  | competition with immobilised ligand | 1 µM | remaining binding | 95% |
| c1nc2c(Nc3ccc4c(c3)OCCO4)nc(Nc3ccc4c(c3)OCCO4)nc2[nH]1 | enzyme activity | inhibitor |  | 10 µM | activity vs control | 49% |
| O=C(Nc1cnn(-c2csc(C(=O)NC3COC3)c2)c1)Nc1c(F)cccc1Cl | enzyme activity | inhibitor |  | 5 µM | remaining activity | 100% |
| CNC(=O)c1ccc(Nc2ncc(C(F)(F)F)c(NCc3nccnc3N(C)S(C)(=O)=O)n2)cc1 | cell-free assay |  | competition with immobilised ligand | 0.1 µM | remaining binding | 37% |
| Cc1cnn2ncc(-c3ccnc(N(C)C)n3)c2c1 | binding |  |  | 1 µM | remaining binding | 100% |
| Nc1ncnc2occ(-c3ccc(NC(=O)Nc4cc(C(F)(F)F)ccc4F)cc3)c12 | cell-free assay | inhibitor |  | 20 µM | remaining signal | 13% |
| Cc1sc(C(=O)NC2COC2)cc1-n1cc(NC(=O)Nc2c(F)cccc2Cl)cn1 | enzyme activity | inhibitor |  | 10 µM | remaining activity | 97.8% |
